pEC50, pIC50: −log10 of the molar value.
What was measured:
[1] = system: MDA-MB-231; assay: Prodrug conversion in human MDA-MB-231 cells assessed as belinostat level after 3 days by UHPLC-MS/MS analysis; type: ADME, cell-based; conditions: mda-mb-231, 72 h
How it was run: (§1)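 MDA-MB-231 or HeLa cells were incubated with the pinacol boronate prodrug, and culture medium was sampled daily from day 1 to day 6. The prodrug, boronic acid forms and belinostat were separated, identified and quantified by HPLC coupled to an Orbitrap mass spectrometer. Results are in ng/mL as mean ± SEM of triplicate experiments.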

[2] = system: HeLa; assay: Prodrug conversion in human HeLa cells assessed as belinostat level after 6 days by UHPLC-MS/MS analysis; type: ADME, cell-based; conditions: 144 h; how it was run: as §1
[3] = system: MDA-MB-231; assay: Prodrug conversion in human MDA-MB-231 cells assessed as belinostat level after 2 days by UHPLC-MS/MS analysis; type: ADME, cell-based; conditions: mda-mb-231, 48 h; how it was run: as §1
[4] = system: MCF7; assay: Antitumor activity against human MCF7 cells implanted in ovariectomized nu/nu mouse assessed as tumor weight at 10 mg/kg, sc administered once daily for 22 days measured post last dose (reference value: 743 +/- 142 mg); type: functional
[5] = system: MDA-MB-231; assay: Prodrug conversion in human MDA-MB-231 cells assessed as belinostat level after 6 days by UHPLC-MS/MS analysis; type: ADME, cell-based; conditions: mda-mb-231, 144 h; how it was run: as §1
[6] = system: HeLa; assay: Prodrug conversion in human HeLa cells assessed as belinostat level after 4 days by UHPLC-MS/MS analysis; type: ADME, cell-based; conditions: 96 h; how it was run: as §1
[7] = Drug uptake in tumor of ovariectomized nu/nu mouse implanted with human MCF7 cells assessed as (E)-4-((3-(3-(N-phenylsulfamoyl)phenyl)acrylamidooxy)methyl)phenylboronic acid level at 10 mg/kg, sc administered once daily for 22 days measured post last dose by HPLC-MS/MS analysis; type: ADME, organism-based, Neoplasm; conditions: in vivo, 528 h
How it was run: (§2)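 After 22 days of 10 mg/kg/day subcutaneous dosing in MCF-7 xenograft mice, animals were sacrificed. Tumours were excised, homogenized and extracted, then analysed by HPLC–MS/MS for belinostat and the free boronic acid. Results are expressed as ng/g tissue.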

[8] = system: HeLa; assay: Antiproliferative activity against human HeLa cells after 72 hrs by resazurin dye based fluorescence assay; type: functional, cell-based
[9] = system: MDA-MB-231; assay: Prodrug conversion in human MDA-MB-231 cells assessed as belinostat level after 4 days by UHPLC-MS/MS analysis; type: ADME, cell-based; conditions: mda-mb-231, 96 h; how it was run: as §1
[10] = system: A549; assay: Antiproliferative activity against human A549 cells after 72 hrs by resazurin dye based fluorescence assay; type: functional, cell-based; conditions: A549, 72 h
[11] = target: T1, Histone deacetylase 8 (Homo sapiens, UniProt Q9BY41); assay: Inhibition of human HDAC8 using RHK(Ac)K(Ac)AMC as substrate
T1 sequence (Q9BY41 whole entry): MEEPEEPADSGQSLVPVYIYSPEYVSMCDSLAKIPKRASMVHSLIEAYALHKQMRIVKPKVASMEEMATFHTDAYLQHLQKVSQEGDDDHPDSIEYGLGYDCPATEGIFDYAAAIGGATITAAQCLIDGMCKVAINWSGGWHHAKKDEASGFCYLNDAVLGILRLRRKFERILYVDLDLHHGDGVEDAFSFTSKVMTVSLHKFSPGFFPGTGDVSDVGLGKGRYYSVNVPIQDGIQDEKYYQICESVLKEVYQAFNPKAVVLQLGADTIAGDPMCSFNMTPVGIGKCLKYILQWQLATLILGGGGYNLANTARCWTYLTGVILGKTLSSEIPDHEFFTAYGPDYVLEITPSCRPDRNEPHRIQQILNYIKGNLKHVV

[12] = system: HeLa; assay: Prodrug conversion in human HeLa cells assessed as (E)-4-((3-(3-(N-phenylsulfamoyl)phenyl)acrylamidooxy)methyl)phenylboronic acid level after 3 days by UHPLC-MS/MS analysis; type: ADME, cell-based; conditions: 72 h; how it was run: as §1
[13] = system: MCF7; assay: Antiproliferative activity against human MCF7 cells after 72 hrs by resazurin dye based fluorescence assay; type: functional, cell-based; conditions: MCF7, 72 h
[14] = system: HeLa; assay: Prodrug conversion in human HeLa cells assessed as belinostat level after 1 day by UHPLC-MS/MS analysis; type: ADME, cell-based; conditions: 24 h; how it was run: as §1
[15] = target: Histone deacetylase; assay: Inhibition of HDAC in human cell lysates using fluoro-substrate peptide/fluoro-deacetylated peptide as substrate incubated for 20 mins measured at 1 to 2 mins interval for 30 to 60 mins by fluorescence assay; type: protein assay
[16] = Drug uptake in tumor of ovariectomized nu/nu mouse implanted with human MCF7 cells assessed as belinostat level at 10 mg/kg, sc administered once daily for 22 days measured post last dose by HPLC-MS/MS analysis; type: ADME, organism-based, Neoplasm; conditions: in vivo, 528 h; how it was run: as §2
[17] = system: MCF7; assay: Antitumor activity against human MCF7 cells implanted in ovariectomized nu/nu mouse assessed as tumor volume at 10 mg/kg, sc administered once daily for 22 days measured post last dose (reference value: 869 +/- 173 mm3); type: functional
[18] = system: MCF-10A; assay: Cytotoxicity against human MCF10A cells assessed as reduction in cell proliferation at 10 uM after 72 hrs by resazurin dye based fluorescence assay
[19] = system: MCF7; assay: Antitumor activity against human MCF7 cells implanted in ovariectomized nu/nu mouse assessed as tumor volume at 10 mg/kg, sc administered once daily for 22 days measured post last dose relative to control; type: functional
[20] = system: HeLa; assay: Prodrug conversion in human HeLa cells assessed as (E)-4-((3-(3-(N-phenylsulfamoyl)phenyl)acrylamidooxy)methyl)phenylboronic acid level after 2 days by UHPLC-MS/MS analysis; type: ADME, cell-based; conditions: 48 h; how it was run: as §1
[21] = system: HeLa; assay: Prodrug conversion in human HeLa cells assessed as belinostat level after 2 days by UHPLC-MS/MS analysis; type: ADME, cell-based; conditions: 48 h; how it was run: as §1
[22] = system: MDA-MB-231; assay: Antiproliferative activity against human MDA-MB-231 cells after 72 hrs by resazurin dye based fluorescence assay; type: functional, cell-based; conditions: MDA-MB-231, 72 h
[23] = system: MDA-MB-231; assay: Prodrug conversion in human MDA-MB-231 cells assessed as belinostat level after 5 days by UHPLC-MS/MS analysis; type: ADME, cell-based; conditions: mda-mb-231, 120 h; how it was run: as §1
[24] = system: MDA-MB-231; assay: Prodrug conversion in human MDA-MB-231 cells assessed as (E)-4-((3-(3-(N-phenylsulfamoyl)phenyl)acrylamidooxy)methyl)phenylboronic acid level after 2 days by UHPLC-MS/MS analysis; type: ADME, cell-based; conditions: mda-mb-231, 48 h; how it was run: as §1
[25] = system: SK-MEL-28; assay: Antiproliferative activity against human SK-MEL-28 cells after 72 hrs by resazurin dye based fluorescence assay; type: functional, cell-based; conditions: SK-MEL-28, 72 h
[26] = system: MDA-MB-231; assay: Prodrug conversion in human MDA-MB-231 cells assessed as (E)-4-((3-(3-(N-phenylsulfamoyl)phenyl)acrylamidooxy)methyl)phenylboronic acid level after 6 days by UHPLC-MS/MS analysis; type: ADME, cell-based; conditions: mda-mb-231, 144 h; how it was run: as §1
[27] = system: HeLa; assay: Prodrug conversion in human HeLa cells assessed as (E)-4-((3-(3-(N-phenylsulfamoyl)phenyl)acrylamidooxy)methyl)phenylboronic acid level after 5 days by UHPLC-MS/MS analysis; type: ADME, cell-based; conditions: 120 h; how it was run: as §1
[28] = system: MDA-MB-231; assay: Prodrug conversion in human MDA-MB-231 cells assessed as (E)-4-((3-(3-(N-phenylsulfamoyl)phenyl)acrylamidooxy)methyl)phenylboronic acid level after 1 day by UHPLC-MS/MS analysis; type: ADME, cell-based; conditions: mda-mb-231, 24 h; how it was run: as §1
[29] = system: HeLa; assay: Prodrug conversion in human HeLa cells assessed as belinostat level after 5 days by UHPLC-MS/MS analysis; type: ADME, cell-based; conditions: 120 h; how it was run: as §1
[30] = system: MDA-MB-231; assay: Prodrug conversion in human MDA-MB-231 cells assessed as belinostat level after 1 day by UHPLC-MS/MS analysis; type: ADME, cell-based; conditions: mda-mb-231, 24 h; how it was run: as §1
[31] = system: MDA-MB-231; assay: Prodrug conversion in human MDA-MB-231 cells assessed as (E)-4-((3-(3-(N-phenylsulfamoyl)phenyl)acrylamidooxy)methyl)phenylboronic acid level after 3 days by UHPLC-MS/MS analysis; type: ADME, cell-based; conditions: mda-mb-231, 72 h; how it was run: as §1

CC1(C)OB(c2ccc(CONC(=O)/C=C/c3cccc(S(=O)(=O)Nc4ccccc4)c3)cc2)OC1(C)C
Drug metabolism [1]: 20.3 ng/mL | Drug metabolism [2]: 3.8 ng/mL | Drug metabolism [3]: 27.7 ng/mL | Activity [4]: 109 mg | Drug metabolism [5]: 27.8 ng/mL | Drug metabolism [6]: 7.8 ng/mL | Drug uptake [7]: 51 ng/g | pIC50 [8]: 6.56 | Drug metabolism [9]: 19.8 ng/mL | pIC50 [10]: 6.34 | pEC50 [11]: 3.47 | Drug metabolism [12]: 144.9 ng/mL | pIC50 [13]: 5.84 | Drug metabolism [14]: 8.4 ng/mL | EC50 [15]: 350 nM | Drug uptake [16]: 57 ng/g | Activity [17]: 127 mm3 | Activity [18]: Non-Toxic | T/C [19]: 14.6% | Drug metabolism [20]: 147.4 ng/mL | Drug metabolism [21]: 6.6 ng/mL | pIC50 [22]: 6.52 | Drug metabolism [23]: 28.5 ng/mL | Drug metabolism [24]: 268.5 ng/mL | pIC50 [25]: 6.17 | Drug metabolism [26]: 130.9 ng/mL | Drug metabolism [27]: 82.7 ng/mL | Drug metabolism [28]: 331.8 ng/mL | Drug metabolism [29]: 3.7 ng/mL | Drug metabolism [30]: 30.7 ng/mL | Drug metabolism [31]: 246.9 ng/mL

Source: ChEMBL document CHEMBL4251664, “Biocompatible Boron-Containing Prodrugs of Belinostat for the Potential Treatment of Solid Tumors” (ACS Med Chem Lett, 2018)
